According to PMC4104214 (Nuclear medicine and biology, 2014):
pIC50: −log10 of the molar value.

Assays:
[1] = molecular target: T1, MAGL (Rattus norvegicus, UniProt Q8R431); assay: Ex vivo brain uptake and pharmacological blocking in rats; set-up: species or system rat (male Sprague-Dawley)
T1 sequence (Q8R431 1-303): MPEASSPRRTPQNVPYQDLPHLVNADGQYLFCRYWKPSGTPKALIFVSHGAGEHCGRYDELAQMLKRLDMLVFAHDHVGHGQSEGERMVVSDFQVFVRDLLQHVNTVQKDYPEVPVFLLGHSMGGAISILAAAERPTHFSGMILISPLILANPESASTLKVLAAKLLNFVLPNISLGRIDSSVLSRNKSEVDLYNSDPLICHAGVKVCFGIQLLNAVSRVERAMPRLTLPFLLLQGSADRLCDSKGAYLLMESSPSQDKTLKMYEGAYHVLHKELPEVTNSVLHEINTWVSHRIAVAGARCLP
Procedure, shortened: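 Restrained conscious male Sprague-Dawley rats (330–370 g, n = 4/group) received 28–34 MBq of tracer (208 GBq/μmol) in 0.3 mL 5% Tween80 buffered saline via warm-water-dilated tail vein. They were decapitated at 2 and 40 min. The blocking group was pretreated with unlabeled inhibitor (2 mg/kg ip, 5% DMSO/5% Tween80 saline) and killed at 40 min. Cortex, cerebellum, hypothalamus and rest of brain were weighed and gamma-counted, decay-corrected against dose standards. Injected dose was corrected for tail residue.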

[2] = molecular target: T2, MAGL (Mus musculus, UniProt O35678); assay: Ex vivo whole brain uptake and pharmacological blocking in mice; set-up: species or system mouse (male C57BL/6); conditions: for whole brain uptake: conscious mice, iv tail vein, 2 and 40 min post injection
T2 sequence (O35678 1-303): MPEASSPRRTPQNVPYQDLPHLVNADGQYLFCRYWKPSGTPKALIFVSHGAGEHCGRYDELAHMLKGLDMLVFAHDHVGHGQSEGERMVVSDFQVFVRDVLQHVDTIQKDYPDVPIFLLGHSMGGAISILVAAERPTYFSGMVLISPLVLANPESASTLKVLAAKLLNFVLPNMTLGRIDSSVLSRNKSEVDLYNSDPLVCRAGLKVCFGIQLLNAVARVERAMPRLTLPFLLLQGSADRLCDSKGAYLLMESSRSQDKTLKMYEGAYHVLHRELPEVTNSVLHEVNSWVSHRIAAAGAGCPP
Procedure, shortened: (§1)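 They were killed at 2 and 40 min. The blocking group got matching unlabeled inhibitor (2.0 mg/kg ip, 5% DMSO/5% Tween80 saline) 30 min before and was killed at 40 min. Trunk blood and whole brain were weighed and gamma-counted, decay-corrected to injection. Results given as SUV, mean ± SD, Student t-test.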

[3] = test system: hFAAH; conditions: read-out: hFAAH IC50; human enzyme; cited from earlier work
[4] = test system: hMAGL; conditions: read-out: hMAGL IC50; human enzyme; cited from earlier work
[5] = test system: MAGL; assay: Ex vivo blood radioactivity retention and pharmacological blocking in mice; set-up: species or system mouse (male C57BL/6)
Procedure, shortened: as §1

whole brain uptake [2]	Structure (SMILES)	pIC50 [3]	pIC50 [4]	other results
0.34–0.67 SUV	O=[11C](OC(C(F)(F)F)C(F)(F)F)N1CCC(C(O)(c2ccc3c(c2)OCO3)c2ccc3c(c2)OCO3)CC1 [[^11C]7]	–	–	brain radioactivity uptake ([1]; conscious rats, iv tail vein, 2 and 40 min post injection, brain regions): 0.44–0.71 SUV; blocking of brain uptake by pretreatment with unlabeled inhibitor ([1]; rats, unlabeled 7 2 mg/kg ip before radiotracer, 40 min post injection): not blocked by pretreatment with unlabeled 7; attenuation of brain uptake by pretreatment with unlabeled compound ([2]; mice, unlabeled inhibitor 2 mg/kg ip 30 min before radiotracer, 40 min post injection): not significantly attenuated
–	O=C(N1CCN(C(c2ccccc2)c2ccccc2)CC1)n1nnc2ccccc21 [compound 12]	6.25	–	–
–	O=C(N1CCC(C(c2ccc3c(c2)OCO3)c2ccc3c(c2)OCO3)CC1)n1cncn1 [compound 18]	5.32	9.44	–
0.65–0.82 SUV	O=[11C](N1CCC(C(c2ccc3c(c2)OCO3)c2ccc3c(c2)OCO3)CC1)n1cncn1 [[^11C]18]	–	–	reduction of brain retention in blocked group ([2]; mice, unlabeled inhibitor 2 mg/kg ip 30 min before radiotracer, 40 min post injection, p < 0.05): 42%; specific to non-specific binding ratio ([2]; mouse brain, estimated from 42% reduction in blocked group): 0.71; retention in blood ([5]; iv tail vein, 2 and 40 min post injection): 1.1–1.5 SUV; reduction of blood binding upon pharmacological blockade ([5]; unlabeled inhibitor 2 mg/kg ip 30 min before radiotracer, 40 min post injection): 71%
–	O=C(OC(C(F)(F)F)C(F)(F)F)N1CCC(C(O)(c2ccc3c(c2)OCO3)c2ccc3c(c2)OCO3)CC1 [compound 7]	< 4.30	8.23	–
